Screening results deposited in PubChem by several laboratories.
Beta cell apopt: beta cell apoptosis inhibition; INS-1E cytokine-induced death, ATP luminescence, 48 h; percent of positive-control rescue, neutral wells zero; protection from apoptosis, % (no concentration beside the values); actives 0.8% (n = 300,000);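 active = Every replicate reaches about 75%, or at least half do and their mean reaches it too, limit read from the data; inconclusive = At least half of replicates reach the limit but their mean does not; inactive = Under half of replicates reach the limit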;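 also: higher means more ATP so stronger rescue from cytokine killing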
NALP3 yeast inh: blocks the NALP3 inflammasome reconstituted in yeast; Yeast reconstituted NLRP3/ASC/caspase-1, beta-gal luminescence, 24 h; inhibition, % at 10 µM; actives 0.39% (n = 330,000); AID 2825;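 active = inhibition of 50% or more; inactive = inhibition below 50%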
T cruzi inh: blocks replication of Trypanosoma cruzi; T. cruzi beta-gal in NIH3T3, luminescence, 90 h; inhibition, % (test concentration not listed); actives 1.4% (n = 300,000); AID 1885;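 active = mean inhibition across valid replicates above about 55%, limit read from the data; inconclusive = mean below that limit but half or more replicates reach it; inactive = mean below it, under half of replicates reach it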;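 also: signal also drops with host cell toxicity which is not excluded here; higher percent means less beta-gal luminescence so fewer parasites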
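compound dosing = single 50 nL compound addition per well in DMSO | material = NIH/3T3 host cells with β-galactosidase reporter T. cruzi | input = 5,000 host fibroblasts per well | timing = ≥90 h infection period, 3 h prior cell attachment | read-out basis = percent inhibition of parasite-derived β-gal signal | detection = GalScreen β-gal luminescence, detergent lysis, 60 min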
Calb FLC: C. albicans growth modulation with fluconazole; C. albicans CaCi-2 (fluconazole-resistant clinical isolate) + fluconazole, Alamar Blue growth, 48 h; growth inhibition, % (concentration not given with the values); actives 0.57% (n = 300,000); AID 1979;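 active = growth inhibition above about 58% in most replicates, limit read from the data, passing the limit was not always enough; inconclusive = exactly half the replicates above a set limit; inactive = most replicates below a set limit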;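 also: all wells also contain fluconazole at 8 µg/ml as a sub-toxic cotreatment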
CSC inhib: cancer stem cell inhibition; cancer stem cell-like cells viability, luminescence; actives 1.1% (n = 300,000); inhibition, % at 7.5 µM; in the data active = inhibition above about 75%; inconclusive = no clear call, values can overlap the other calls; tested in HMLE shEcad cells
Mdm2-MdmX inh: inhibitors of human Mdm2/MdmX interaction. SaOS-2 split-luciferase Mdm2/MdmX complementation, luminescence. O15151+Q00987. AID 485346. actives 3% (n = 330,000). inhibition, % at 8 µM;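 active = inhibition of at least 50% at 8 µM in the primary screen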
Mdm2-MdmX conf: confirmation of human Mdm2/MdmX interaction inhibitors; shares compounds with Mdm2-MdmX inh; Mdm2-MdmX binding, luminescent assay; inhibition, % at 8 µM; actives 55% (n = 10,000); in the data active = inhibition above about 40%
FLuc counter: inhibits full-length luciferase, flagging false Mdm2/MdmX hits | inhibition, % at 8 µM | SaOS-2 full-length luciferase counterscreen, luminescence | AID 504607 | actives 77% (n = 6,200) | shares compounds with Mdm2-MdmX inh;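 active = mean inhibition at 8 µM reaching about 37%, which flags the compound as non-specific, limit read from the data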;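 also: p53-null SaOS-2 cells with luciferase driven by a doxycycline-inducible promoter; compound on cells about two nights before reading with doxycycline added after day one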
Hits are given with their value; . = inactive; ? = inconclusive; / = no result shown. Only some compounds are listed: those with a hit (about 5.3% of all), similar ones and a draw of the others.

SMILES	Beta cell apopt	NALP3 yeast inh	T cruzi inh	Calb FLC	CSC inhib	Mdm2-MdmX inh	Mdm2-MdmX conf	others
Cc1ccc(C(C)(C)C)c(OCCCn2ccnc2)c1	.	.	.	.	.	.	/
Cc1cccc(NC(=S)N=Nc2c(O)[nH]c3ccccc23)c1	.	.	64.3	.	.	53.7	.	FLuc counter=56.6
CSc1nnc(C)c(/C=C/Nc2ccc(Cl)cc2)n1	.	.	.	.	.	.	/
CN(C(=O)CSc1cc(C(=O)c2nccn2C)c2ccccc2n1)c1ccccc1	106	.	.	.	/	53	63	FLuc counter=81
Cc1ccc(CNC(=O)CN(c2ccc(C)cc2)S(=O)(=O)c2c(C)nn(C)c2C)cc1	.	.	.	.	.	53	51	FLuc counter=63
COc1cccc(CNC(=O)CN2C(=O)CSc3ccc(S(=O)(=O)N4CCCCC4)cc32)c1	.	.	.	.	.	.	/
O=C(NN1CCOCC1)c1ccc(Cl)c(Cl)c1	.	.	.	.	.	.	/
CCN1C(=O)[C@H]2[C@@H](c3ccc(-c4ccc(Cl)c(Cl)c4)c(OC)c3)N3CCCC[C@@]3(C(=O)OC)[C@H]2C1=O	.	.	/	/	/	65.8	.
O=C(Nc1cnccn1)Nc1cccc(Cl)c1Cl	.	.	.	.	.	76.7	68.0	FLuc counter=104.8
CN1CCN(CCCNC(=O)c2cn(C)c3ccc(S(=O)(=O)N(C)C)cc3c2=O)CC1	.	.	/	/	.	.	/
CC(C)C(=O)NC(c1cccc([N+](=O)[O-])c1)c1ccc2cccnc2c1O (centres undefined)	/	.	.	.	99.7	81.1	90.2	FLuc counter=52.0
CCn1c(CSCc2ccc(C)cc2)n[nH]c1=S	.	.	.	.	.	.	/
NS(=O)(=O)c1cccc(NC(=O)c2cccc(-c3ccc(O)cc3)c2)c1	.	.	.	.	.	64	.
O=C(Nc1nnc(Cc2ccc([N+](=O)[O-])cc2)s1)Nc1ccccc1F	.	.	.	.	.	.	/
C=CCOc1ccc(-c2nc3c(c(=O)[nH]c(=O)n3CCCC)n2C)cc1Br	.	.	.	.	.	70	.
O=C(Nc1nc2ccccc2n1CCOc1ccc(Cl)cc1)c1ccco1	.	.	56.7	.	.	67.3	49.6	FLuc counter=72.5
Cc1ccc(C(=O)OCC(=O)NC(=O)NCc2ccccc2)cc1C	.	.	/	/	.	.	/
Cc1ccc2nc(N(CCCN(C)C)C(=O)c3ccc(S(=O)(=O)N4CCc5ccccc5C4)cc3)sc2c1	114	.	.	.	.	100	52	FLuc counter=.
c1ccc2c(c1)Nc1cc3ccccc3cc1S2	.	.	.	.	.	.	/
CC(C)(C)c1nc2ccccc2c2nnc(SCC(=O)Nc3nc4ccccc4s3)n12	.	.	.	.	.	.	/
C=CC(=O)Nc1ccc(N(C)c2ccnc(Nc3ccc(N4CCN(C)CC4)cc3)n2)cc1	/	.	/	/	/	93	63	FLuc counter=.
COc1cccc(CNC(=O)N2CCN(c3ccccc3C)CC2)c1	.	.	.	.	.	.	/
O=c1[nH]c2ccccc2c2oc(CCl)nc12	.	.	.	.	.	78.4	52.1	FLuc counter=53.7
OCCn1c(C(F)(F)F)nc2ccccc21	.	.	.	.	.	.	/
COc1nc(-c2ccccc2)cc(-c2ccccc2)n1	/	.	.	.	.	.	/
Cc1ccc(-c2csc(=Nc3cccnc3)n2CCCn2ccnc2)cc1C	.	.	64	.	.	71	75	FLuc counter=.
CC[N+](C)(C)CC/C=C1/c2ccccc2Sc2ccc(Cl)cc21	.	.	.	.	.	.	/
O=C(NNC(=O)c1ccccc1OCc1ccc(F)cc1)c1ccccc1O	87	.	.	.	.	69	73	FLuc counter=.
COc1ccc(Cl)cc1NC(=O)c1nnn(CC(=O)Nc2ccc3c(c2)OCO3)c1N	/	.	.	.	.	93	53	FLuc counter=.
